Read-outs that look alike come from different tables or passages of the source.
Columns and labels:
[1] = target: DRB1*07:01 (Homo sapiens, UniProt P01903+P01911, A100R/A102G/A103Q/D57E/D86V/E43K/F76Y/K127E/L162R/M171V/P40G/Q125H/Q99D/R33Q/R42Y/R54Q/S133A/S66F/T210M/V115G/Y107V/Y59L/Y89S); assay: MHC class II competitive inhibition binding assay, DRB1*07:01; details: experimental competitive peptide binding
Outline: (§1)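 Competitive inhibition assay using purified MHC class II molecules and a high-affinity radiolabelled MHC class II ligand. Binding given as IC50, taken as an approximation of Kd under the assay conditions. Test peptide stock in DMSO at 20 mg/ml, stored at −80°C.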

[2] = target: DRB1*04:01 (Homo sapiens, UniProt P01903+P01911, A100K/A169T/F76Y/I96L/K127E/L162R/M171V/N62H/P40V/Q125Y/R42H/S133A/S149N/S66Y/V115G/V209L/W38E); assay: MHC class II competitive binding assay, DRB1*04:01; details: experimental competitive peptide binding
Outline: as §1

[3] = target: DRB1*13:02 (Homo sapiens, UniProt P01903+P01911, A100E/A169T/K41T/L162R/M171V/P40S/Q125H/Q178H/Q39Y/Q99D/R42S/S66N/T262R/V115G/W38E/Y61H); assay: MHC class II competitive binding assay, DRB1*13:02; details: experimental competitive peptide binding
Outline: as §1

[4] = system: p18-specific CD4^+ T cells in human PBMC; assay: DRB1*07:01-p18 tetramer staining of human PBMC by flow cytometry; assay type: cell-based; details: sCVD N=14, no sCVD N=15
[5] = system: DRB1*07:01-p18^+CD4^+ T cells; assay type: cell-based, human
[6] = system: peritoneal CD4^+ T cells; assay type: in vivo, mouse
[7] = system: peritoneal CD4^+ T cells; assay type: in vivo, mouse; details: 1x CFA and 1x IFA, N=9-10
[8] = system: peritoneal Tregs; assay: IL-10 production and Nrp-1 of Tregs after p18 immunization; assay type: in vivo, mouse; details: N=7
[9] = system: peritoneal CD4^+ T cells; assay: TCR activation; assay type: in vivo, mouse
[10] = system: p18:I-A^b+CD4^+ T cells (peritoneal); assay: p18:I-A^b tetramer staining of peritoneal CD4^+ T cells, Nur77^GFP Apoe^−/− mice; assay type: in vivo, mouse
[11] = system: p18:I-A^b+CD4^+ T cells (spleen); assay: p18:I-A^b tetramer staining of splenic CD4^+ T cells; assay type: in vivo, mouse
[12] = system: splenic CD4^+ T cells; assay: IL-10 ELISPOT of splenic CD4^+ T cells restimulated with p18; assay type: cell-based, mouse; details: splenic CD4^+ T cells with antigen presenting cells and p18, 24 hours; 1xCFA and 1xIFA; N=9-10
[13] = system: Apoe^−/− mice; assay: Aortic atherosclerosis; assay type: in vivo, mouse; details: 50 μg p18, 1xCFA + 4xIFA, western diet 13 weeks; vs adjuvant only; N=8-9
[14] = Plasma lipid analysis of vaccinated Apoe^−/− mice; assay type: in vivo, mouse; details: Supplementary Figure 6; 1xCFA + 4xIFA
Outline: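 Apoe−/− mice immunised 1xCFA + 4xIFA. Whole blood taken by cardiac puncture into EDTA at organ harvest and spun at 3000 × g for 15 min at 4°C. Plasma supernatant stored at −80°C to limit freeze/thaw, then sent for external lipid analysis.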

[15] = system: p18; details: vaccinated Apoe^−/− mice; Supplementary Figure 7
[16] = system: atherosclerosis patients; details: GLACIER trial; cited from earlier work
[17] = spleen, vaccinated Apoe^−/− mice

SLFFSAQPFEITAST [p18]
binding to DRB1*07:01 [1]: binds | binding to DRB1*04:01 [2]: binds | binding to DRB1*13:02 [3]: binds | trend in p18-specific CD4^+ T cells in sCVD patients vs no sCVD [4]: did not reach statistical significance | Tregs co-expressing T-bet among DRB1*07:01-p18^+CD4^+ T cells ([5]; no sCVD): 1.2±0.5% | FoxP3^+Rorγt^+ cells among p18-specific CD4^+ T cells ([5]; patients with sCVD): significant increase | Tregs co-expressing RORγt among DRB1*07:01-p18^+CD4^+ T cells ([5]; sCVD donors, mean ± SEM): 8.8±3.7% | Tregs co-expressing T-bet among DRB1*07:01-p18^+CD4^+ T cells ([5]; sCVD patients): 4.1±1.4% | Tregs co-expressing RORγt among DRB1*07:01-p18^+CD4^+ T cells ([5]; sCVD^− participants): almost undetectable | fraction of p18-specific CD4^+ T cells that are FoxP3^+ Tregs ([5]; women with no sCVD): most | FoxP3 by intracellular staining of CD4^+ T cells ([6]; Apoe^−/− mice, peritoneal, N=6, compared with YFP result): gave a similar result | CD25^+FoxP3^+CD4^+ T cells of all CD4^+ T cells ([6]; peritoneal cavity, FoxP3^YFPcreApoe^−/− mice, 2 weeks after immunization, 1xCFA s.c. + 1xIFA i.p., from ~6%, N=7): ~ 12% | abundance of Tregs in peritoneal cavity ([7]; Apoe^−/− mice on CD or WD): significantly increased | FoxP3^+Tbet^+ cells in peritoneal cavity ([7]; CD or WD): increased | FoxP3^+GATA3^+ cells in peritoneal cavity [7]: only observed in mice fed CD and not in mice fed WD | IL-10-producing cells among all Tregs ([8]; FoxP3^+CD4^+ cells, vs adjuvant): significant expansion | inducible Tregs (Nrp-1 negative) among classical Tregs [8]: Most | IL-10-producing iTregs (Nrp-1^−FoxP3^+CD4^+) ([8]; p18 immunized, from ~12%): ~ 25% | Nur77^GFP+ frequency among CD25^+FoxP3^+ Tregs vs all CD4^+ T cells ([9]; mice immunized with p18, 24 hours after restimulation): further elevated | CD25^+FoxP3^+ Tregs in Nur77^GFP+ activated cell population ([9]; p18 immunized mice, N=5-6, adjuvant only showed a similar fraction): significantly enriched | peritoneal p18:I-A^b+CD4^+ T cells, p18-immunized vs adjuvant ([10]; Apoe^−/− mice fed CD or WD, Supplementary Figure 5): did not observe any significant differences | ApoB p18-specific (PE- and APC-double positive) CD4^+ T cells ([10]; increase vs adjuvant only, peritoneal, 1x CFA and 1x IFA, N=5-6): ~ 3 -fold | CD25^+FoxP3^+ Tregs among p18:I-A^b+CD4^+ T cells ([10]; peritoneal, p18 immunized, N=5-6): 40% | Nur77^GFP+ cells among p18:I-A^b+CD4^+ T cells ([10]; peritoneal, N=5-6): highly enriched | CD25^+FoxP3^+ Tregs among p18:I-A^b–CD4^+ T cells ([10]; tetramer-negative cells, peritoneal, p18 immunized, N=5-6): 9% | p18:I-A^b+CD4^+ T cells in spleen ([11]; IL-10^GFP Apoe^−/− mice, N=4-5): increased | FoxP3 expression of splenic p18:I-A^b+CD4^+ T cells vs adjuvant ([11]; N=9-10): significantly more | splenic bulk FoxP3^+CD4^+ T cells vs adjuvant only ([11]; data not shown): did not find a significant difference | IL-10 production of p18:I-A^b+FoxP3^+CD4^+ T cells ([11]; spleen, IL-10^GFP Apoe^−/− mice, N=4-5): significantly more than in adjuvant-only controls | IL-10 production of p18:I-A^b–FoxP3^+CD4^+ T cells ([11]; spleen, tetramer-negative, N=4-5): did not increase | central memory cells (CD62L^+CD44^+) among memory p18:I-A^b+CD4^+ T cells [11, 17]: 20% | effector memory cells (CD62L^−CD44^+) among memory p18:I-A^b+CD4^+ T cells [11, 17]: 80% | p18:I-A^b+CD4^+ T cells with memory phenotype (CD44^+) [11, 17]: Most | IL-10^+ spots (ELISPOT) vs adjuvant only [12]: significantly more | reduction of lesion size, aortic arch [13]: ~ 35% | reduction of lesion size, whole aorta [13]: ~ 35% | plasma lipids [14]: unchanged | IgG1 antibodies to p18 in plasma [15]: detected | IgG2c antibodies to p18 in plasma [15]: detected

B1: recombinant IgG1 antibody to oxLDL: recombinant IgG1 antibody to oxLDL infused in the GLACIER trial (antibody, chains of the INN, looked up, V domains shown)
VH: EVQLLESGGGLVQPGGSLRLSCAASGFTFSNAWMSWVRQAPGKGLEWVSSISVGGHRTYYADSVKGRSTISRDNSKNTLYLQMNSLRAEDTAVYYCARIRVGPSGGAFDYWGQGTLVTVSS
VL: QSVLTQPPSASGTPGQRVTISCSGSNTNIGKNYVSWYQQLPGTAPKLLIYANSNRPSGVPDRFSGSKSGTSASLAISGLRSEDEADYYCASWDASLNGWVFGGGTKLTVL
efficacy in imaging studies [16]: failed to show efficacy
